Results on four molecules are retold here after ChEMBL document CHEMBL1144714, “Reaction of rosmarinic acid with nitrite ions in acidic conditions: discovery of nitro- and dinitrorosmarinic acids as new anti-HIV-1 agents” (J Med Chem, 2008).

Series [1] in a line: Cytotoxicity against human MT4 cells by MTT method. Type of series: cell-based. Summed up:
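Uninfected MT-4 lymphocytes run in parallel with the antiviral assay, with 5-fold serial compound dilutions. Viability read by MTT reduction to formazan, measured spectrophotometrically. CC50 = concentration reducing MT-4 viability by 50%.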

Series [2] can be described thus: Selectivity index, ratio of CC50 for human MT4 cells to EC50 for HIV1 3B. In kind it is functional. The method, boiled down:
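Ratio CC50/EC50 from parallel MT-4/MTT assays. CC50 comes from uninfected MT-4 cells and EC50 from MT-4 cells infected with 100–300 CCID50 of HIV-1 IIIB. Both assays used 5-fold serial dilutions.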

Series [3] addresses T1, Human immunodeficiency virus type 1 integrase (Human immunodeficiency virus 1, UniProt Q7ZJM1). Put plainly: Inhibition of HIV1 integrase using labelled oligonucleotide substrate in presence of bovine serum albumin by ELISA. A general note: In an ELISA, binding on a coated surface is turned into a signal by an enzyme label.
The target in series [4] is T1, Human immunodeficiency virus type 1 integrase. Briefly: Inhibition of HIV1 integrase 3'-processing activity using labelled oligonucleotide substrate by ELISA.
In series [5] the target is Albumin (Bos taurus, UniProt P02769). Put plainly: Binding affinity to BSA by fluorescence quenching assay. In kind it is ADME. The note with it: cattle, isolated protein. Summed up:
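BSA tryptophan fluorescence quenching at pH 7.4 on binding of the compound. Data fitted as Stern–Volmer plots, and the slope of the linear fit was taken as the quenching constant.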

The target in series [6] is T1, Human immunodeficiency virus type 1 integrase. Put plainly: Inhibition of HIV1 integrase using labelled oligonucleotide substrate by ELISA.
In series [7] the test system is Human immunodeficiency virus 1. Briefly: Antiviral activity against HIV1 3B infected in human MT4 cells assessed as reduction of virus-induced cytopathogenicity by MTT assay. In kind it is functional, organism-based. The note with it: Human immunodeficiency virus 1, 3B. Summed up: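 MT-4 lymphocytes infected with 100–300 CCID50 of HIV-1 IIIB stock (CCID50 titrated on MT-4 cells), in the presence of 5-fold serial compound dilutions. Protection against virus-induced cytopathic effect read by MTT reduction to formazan, measured spectrophotometrically. EC50 = concentration giving 50% protection against CPE.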

The target of series [8] is T1, Human immunodeficiency virus type 1 integrase. Briefly: Inhibition of HIV1 integrase strand transfer activity using labelled oligonucleotide substrate by ELISA.
Series [9] has the same target. Briefly: Inhibition of HIV1 integrase using labelled U5A/U5B double stranded DNA substrate.
Series [10] addresses Human immunodeficiency virus type 1 reverse transcriptase (Human immunodeficiency virus 1, UniProt Q72547). Briefly: Inhibition of HIV1 reverse transcriptase.

The structures appear in SMILES notation. A value given as a limit tells only on which side of the number the result lay.

T1 sequence (Q7ZJM1 whole entry): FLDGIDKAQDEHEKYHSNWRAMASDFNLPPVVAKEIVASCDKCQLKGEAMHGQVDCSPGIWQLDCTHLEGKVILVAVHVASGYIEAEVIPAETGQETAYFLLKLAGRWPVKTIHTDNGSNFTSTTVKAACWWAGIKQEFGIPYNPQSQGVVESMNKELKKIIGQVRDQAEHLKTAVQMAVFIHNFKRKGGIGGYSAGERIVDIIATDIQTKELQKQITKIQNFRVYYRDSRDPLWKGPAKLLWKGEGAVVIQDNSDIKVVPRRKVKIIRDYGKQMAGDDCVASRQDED
Chain of Albumin (P02769 whole entry): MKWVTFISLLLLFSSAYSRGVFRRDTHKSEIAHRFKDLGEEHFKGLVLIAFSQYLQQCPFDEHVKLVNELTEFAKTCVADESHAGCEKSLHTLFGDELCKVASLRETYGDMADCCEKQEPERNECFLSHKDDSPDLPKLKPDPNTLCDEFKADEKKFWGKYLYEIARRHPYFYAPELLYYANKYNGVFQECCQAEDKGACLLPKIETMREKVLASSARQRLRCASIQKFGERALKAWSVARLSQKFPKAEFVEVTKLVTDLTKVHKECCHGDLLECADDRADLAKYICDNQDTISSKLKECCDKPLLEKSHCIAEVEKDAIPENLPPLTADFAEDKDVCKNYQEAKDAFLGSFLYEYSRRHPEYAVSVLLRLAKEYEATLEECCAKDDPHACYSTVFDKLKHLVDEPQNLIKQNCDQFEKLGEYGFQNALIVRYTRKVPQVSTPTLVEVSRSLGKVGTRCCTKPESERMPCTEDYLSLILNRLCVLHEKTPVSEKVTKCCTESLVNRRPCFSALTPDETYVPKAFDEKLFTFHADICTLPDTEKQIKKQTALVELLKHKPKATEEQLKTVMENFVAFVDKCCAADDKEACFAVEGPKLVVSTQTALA

Broadly, the CC50 is the concentration giving 50% cytotoxicity. Higher therefore signals better tolerance by the cells. What is called IC50 is the concentration that inhibits the measured activity by half. The EC50 is the midpoint of the concentration-response curve. In series [1], `O=C(/C=C/c1ccc(O)c(O)c1)O[C@H](Cc1cc(O)c(O)cc1[N+](=O)[O-])C(=O)O` gave a CC50 of 160 µM. In addition, in [2], the “Ratio CC50/EC50” value was 4. Further, the IC50 in series [3] was 54.7 µM; in series [4] it was over 247 µM; in series [6] it was 1.4 µM; in series [8], 3.7 µM; in series [9], 0.026 µM. Besides, the K in [5] is 17460 10^3/M. In addition, in [7], the EC50 turned out to be 39 µM.

For the molecule `O=C(/C=C/c1cc(O)c(O)cc1[N+](=O)[O-])O[C@H](Cc1cc(O)c(O)cc1[N+](=O)[O-])C(=O)O`, the CC50 in series [1] was determined as 45.5 µM. Further, the “Ratio CC50/EC50” value in [2] is 3.8. The IC50 came out at 20.8 µM in series [3]; 52.2 µM in [4]; 0.15 µM in series [6]; 0.07 µM in series [8]; 0.03 µM in series [9]. In addition, the K in [5] is listed as 3300 10^3/M. In addition, the EC50 in [7] is 12 µM.

With `O=C(NCc1ccc(F)cc1)c1nc(N2CCCCS2(=O)=O)c2cccnc2c1O`, the CC50 in series [1] came out at 2.2 µM. Besides, the “Ratio CC50/EC50” value in [2] is listed as 457.

On to `O=C(/C=C/c1ccc(O)c(O)c1)O[C@H](Cc1ccc(O)c(O)c1)C(=O)O` [ROSMARINIC ACID], for which it took 55 µM to reach half-maximal cytotoxicity in series [1] (CC50). The results for the IC50 in series [3] and in series [10] were 63.5 µM and 100 µM, respectively. Besides, in series [7], the EC50 was over 55 µM.
